Hits are enriched below; roughly 7.4% of the tested compounds scored in any of these assays.
M1 ag: M1 muscarinic receptor agonism. 64,000 tested, 3% active. CHO-M1 cells, Fluo-4 calcium fluorescence, agonist mode; active compounds read high. AID 626. B-score at 10 µM;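 active = fluorescence rise, raw or as B-score row- and column-corrected plate score, outside the 99.7% band of its plate's samples, either direction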
Jurkat viability: cytotoxicity toward Jurkat cells. Jurkat E6.1 viability, ATP luminescence, 48 h. inhibition, % at 4 µM. 56,000 tested, 1.2% active. AID 463;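 active = inhibition above the mean inhibition of all tested compounds plus 3 SD, cut at about 28% in these data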
JNK3 inh: inhibitors of human JNK3 kinase; purified JNK3 kinase activity, HTS; inhibition, % at 8 µM; 60,000 tested, 0.61% active; in the data active = inhibition above about 17%
S1P1 ag-PAM: S1P1 (human) agonism or agonism potentiation; P21453; S1P1 CRE-bla cells, forskolin, beta-lactamase FRET, potentiator mode; S1P1 agonist co-added at EC20, 2 nM; 100% = saturating reference agonist, 0% = basal; activation, % at 9.5 µM; 56,000 tested, 0.57% active;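 active = activation above a cutoff set at the mean activation of all tested compounds plus 3 SD, cut at about 54% in these data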;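 also: forskolin at 4 µM as EC80 and the EC20 agonist is SEW2871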
Target sequence (P21453 whole entry, looked up): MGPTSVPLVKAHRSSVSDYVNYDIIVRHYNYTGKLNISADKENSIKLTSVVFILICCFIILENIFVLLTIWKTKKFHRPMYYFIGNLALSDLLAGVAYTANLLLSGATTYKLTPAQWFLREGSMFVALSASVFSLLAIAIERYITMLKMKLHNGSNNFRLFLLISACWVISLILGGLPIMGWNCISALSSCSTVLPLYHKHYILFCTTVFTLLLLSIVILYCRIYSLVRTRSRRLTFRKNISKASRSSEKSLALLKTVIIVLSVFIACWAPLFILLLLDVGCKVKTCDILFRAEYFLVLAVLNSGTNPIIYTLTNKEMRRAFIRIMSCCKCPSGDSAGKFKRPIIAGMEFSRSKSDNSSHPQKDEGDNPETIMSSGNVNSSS
S1P3 ag: S1P3 (human) receptor agonism. S1P3 NFAT-BLA reporter cells, FRET ratio; relative to 1 µM S1P, basal subtracted. activation, % at 4.5 µM. 60,000 tested, 0.1% active. AID 373;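 active = activation above the screen-wide mean plus 3 SD, cut at about 4.5% in these data, passing the limit was not always enough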
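Material: Human S1P3 NFAT-BLA reporter CHO cells | Incubation: Overnight plating, 4 h compound 37 °C, 2 h substrate RT | Signal: FRET β-lactamase substrate fluorescence, excitation 405 nm, 460/535 nm emission ratio, background-subtracted | Compound: 4.5 µM final, single dose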
M1 antagonist: antagonists of rat M1 muscarinic receptor; AID 628; CHO-M1 cells, Fluo-4 calcium, ACh EC80 antagonist mode; active compounds read low; 64,000 tested, 3.4% active; B-score at 10 µM; P08482;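 active = calcium fluorescence response, raw or row-and-column corrected B-score, differing from the plate sample mean either way at a set confidence level, mostly lower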
M1 antag conf: confirmation of rat M1 muscarinic receptor antagonists. shares compounds with M1 antagonist. CHO-M1 cells, Fluo-4 calcium, ACh EC80 antagonism; active compounds read low. calcium response (max-min fluorescence) at 10 µM. 1,700 tested, 43% active;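 active = calcium response below the same-plate mean of wells given acetylcholine alone at its 80%-effect dose, minus 3 SD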
mGluR4 antag: mGluR4 (human) activity, M1 antagonist secondary assay; 1,700 tested, 0.9% active; AID 678; shares compounds with M1 antagonist; fluorescence response (max-min) at 10 µM; CHO-mGluR4 calcium flux, Fluo-4 fluorescence, glutamate EC80; active compounds read low;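 active = fluorescence response below the plate's average for near-maximal glutamate wells, less 3 SD of those wells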;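 also: raw unnormalized fluorescence span taken in the window right after glutamate addition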
Large screens that a line does not name were inactive (follow-up assays come after a bar, where shown).

Cc1ccc(S(=O)(=O)N2CCC(C(=O)NCCN3CCCCCC3)CC2)cc1	M1 antagonist -3.5 | M1 antag conf 527 | mGluR4 antag inactive
O=C(CCc1ccccc1)Nc1nnc(-c2cccs2)o1	none
CC1CC(C)CN(C(=O)Cn2c(=O)n(CCCCC(=O)NCc3ccco3)c(=O)c3ccccc32)C1 (stereo not drawn)	none (no result: M1 ag, M1 antagonist)
Cc1ccc(C)n1-c1ccc(-c2nnc3n2CCCCC3)s1	M1 antagonist -1.39 | M1 antag conf inactive | mGluR4 antag inactive
CC(C)N(C(=O)CSc1nnnn1C1CCCC1)C(C)C	none
CCOc1ccccc1-c1nc(-c2ccc(C)nc2OC)no1	M1 antagonist -0.784 (no result: Jurkat viability, JNK3 inh, S1P1 ag-PAM, S1P3 ag) | M1 antag conf inactive | mGluR4 antag inactive
c1ccc(CCNc2c3c(nc4ncnn24)CCC3)cc1	none
O=C(NCCCc1ccccc1)c1cnc2n(c1=O)CCS2	none
COc1cc(NC(=O)c2ccccc2Cl)c(OC)cc1NC(=O)CN1CCOCC1	none
C=CCOC(=O)COc1ccc2c(C)c(C)c(=O)oc2c1	M1 antagonist -2.61 | M1 antag conf inactive | mGluR4 antag inactive
CC(=O)Nc1ccc(S(=O)(=O)N(Cc2ccco2)CC2CCCO2)cc1 (stereo not drawn)	none
CC(C)(C)c1cc(C(=O)NCc2ccccc2)ccn1	M1 antagonist -4.24 (no result: S1P1 ag-PAM) | M1 antag conf inactive | mGluR4 antag inactive
CCOC(=O)N1CCN(C(=O)Cc2ccsc2)CC1	none
CC1CCc2cc(F)ccc2N1C(=O)CSc1nnc(-c2cccs2)n1C (stereo not drawn)	M1 antagonist -6.1 | M1 antag conf inactive | mGluR4 antag inactive
C=C(C)C(C)(C#CCN1CCCC1)OC(C)=O (stereo not drawn)	M1 antagonist -1.51 | M1 antag conf 526 | mGluR4 antag inactive
O=C(COC(=O)CCNS(=O)(=O)c1ccc(Cl)cc1)NCc1ccco1	M1 antagonist -2.8 | M1 antag conf inactive | mGluR4 antag inactive
CN1CCN(C(=O)C2CCC(CNS(=O)(=O)c3cccc4cccnc34)CC2)CC1 (stereo not drawn)	none
C=CCN1C(=O)C2C(C(=O)NC)C3(C)C=CC2(O3)C1C(=O)NCc1ccc(OC)cc1 (stereo not drawn)	none (no result: Jurkat viability, JNK3 inh, S1P1 ag-PAM, S1P3 ag)
Cc1cc(=O)n2nc(N3CCC(C(=O)N4CCN(Cc5ccccc5)CC4)CC3)sc2n1	M1 antagonist -6 | M1 antag conf inactive | mGluR4 antag inactive
CSc1ccc(/C=N/n2c(C)cc(C)cc2=O)cc1	none
CCCNS(=O)(=O)c1ccc(CCC(=O)N2CCC(C)CC2)cc1	M1 antagonist -2 (no result: Jurkat viability, JNK3 inh, S1P1 ag-PAM, S1P3 ag) | M1 antag conf inactive | mGluR4 antag inactive
CCOc1cc(-c2nnc(-c3ccco3)o2)cc(OCC)c1OCC	none
Cc1ccc2nc(NC3=NCN(C4CCCCC4)CN3)nc(C)c2c1	none
COc1ccc(C2(CNC(C)=O)CCOCC2)cc1OC	none
CC(CN1CCCCC1)OC(=O)c1ccc2c(c1)OCO2 (stereo not drawn)	M1 antagonist -2.7 | M1 antag conf inactive | mGluR4 antag inactive
CCOC(=O)CN1C(=O)C(CC)Oc2ccc(Cl)cc21 (stereo not drawn)	M1 antagonist -3.6 (no result: Jurkat viability, JNK3 inh, S1P1 ag-PAM, S1P3 ag) | M1 antag conf inactive | mGluR4 antag inactive
CCCC1(CCC)NC(=O)NC1=O	M1 antagonist -2.87 | M1 antag conf inactive | mGluR4 antag inactive
CC1(C)CC(=O)CC(=NCC(=O)O)C1	M1 antagonist -2.6 | M1 antag conf inactive | mGluR4 antag inactive
CCc1sc(NS(C)(=O)=O)nc1-c1ccccc1	none (no result: S1P1 ag-PAM)
Cc1sc(NC(=O)CSc2nnc(-c3ccc(F)cc3)o2)c(C#N)c1C	none
CCC(CO)NC(=O)c1cccc(S(=O)(=O)N2c3ccccc3CC2C)c1 (stereo not drawn)	none
CC1(C)CC(N2CCC(=O)N(C3CC(C)(C)NC(C)(C)C3)C2)CC(C)(C)N1	M1 antagonist -3.2 | M1 antag conf inactive | mGluR4 antag inactive
Cc1ccc2ccc(S(=O)(=O)n3nc(C)cc3C)cc2c1	M1 antagonist -1.97 | M1 antag conf 443 | mGluR4 antag inactive
COc1ccc(N2CCN(C(=O)c3ccc(S(=O)(=O)N4CCOCC4)cc3)CC2)cc1	none
CC(=O)N1CC=C2C(C#N)=C(N)C(C#N)(C#N)C(CCc3ccccc3)C2C1 (stereo not drawn)	none
N=c1c(C(=O)NCc2ccco2)cc2c(=O)n3ccccc3nc2n1Cc1ccccc1	M1 antagonist -2.96 | M1 antag conf 589 | mGluR4 antag inactive
CN(CC(=O)NCc1cccs1)S(=O)(=O)c1cccc2nsnc12	none
O=C(Cn1ncc2ccccc21)N1CCc2ccccc21	M1 antagonist -2.3 | M1 antag conf inactive | mGluR4 antag inactive
CCCCC1CC1C(=O)Nc1ccc(OC)c(OC)c1 (stereo not drawn)	none (no result: Jurkat viability)
Cc1cc(N2CCN(c3nc(N4CCOCC4)nc4ccccc34)CC2)c2ccccc2n1	M1 antagonist -7.14 | M1 antag conf 24.1 | mGluR4 antag inactive
Fc1c(F)c(F)c(CSc2nc3ccccc3[nH]2)c(F)c1F	none
CCc1cc2cc(C)cc(C)c2nc1SCC(=O)N1CCN(C(=O)c2ccco2)CC1	none
CCS(=O)(=O)N1CCC(C(=O)NCCN2CCN(Cc3ccccc3)CC2)CC1	M1 antagonist -3.4 | M1 antag conf inactive | mGluR4 antag inactive
COCC(COCCCNC(=O)Nc1ccc(Br)cc1)OC (stereo not drawn)	M1 antagonist -1.6 | M1 antag conf inactive | mGluR4 antag inactive
CCCN1C(=O)c2cc(C(=O)NCc3ccc(OC)cc3)ccc2C1O (stereo not drawn)	none (no result: Jurkat viability, JNK3 inh, S1P1 ag-PAM, S1P3 ag)
CCC(=O)Nc1cc(Cl)ccc1N1CCN(C(=O)CC)CC1	M1 antagonist -4.85 | M1 antag conf inactive | mGluR4 antag inactive
Cc1ccc2cc(CN(Cc3ccco3)C(=O)NCc3ccccc3)c(=O)[nH]c2c1C	none
Cc1ccc(-c2nnc(N3CCN(C(=O)c4ccco4)CC3)c3ccccc23)cc1	M1 antagonist -6.93 | M1 antag conf 209 | mGluR4 antag inactive
COC(=O)c1ccc(CSc2nc(C)nc3c2c(=O)n(C)c(=O)n3C)o1	M1 antagonist -2 | M1 antag conf 500 | mGluR4 antag inactive
CCc1cc2c(NCCN3CCCCC3)ncnc2s1	M1 antagonist -4.29 (no result: Jurkat viability, JNK3 inh, S1P1 ag-PAM, S1P3 ag) | M1 antag conf 534 | mGluR4 antag inactive
O=C(CNC1CCCCCC1)Nc1ccc(S(=O)(=O)NC2CC2)cc1	M1 antagonist -4.83 | M1 antag conf 182 | mGluR4 antag inactive
